Assay results pooled from the literature.
Protocols differ between the studies behind these lines.
Target: Receptor tyrosine-protein kinase erbB-2 (ERBB2, Homo sapiens, UniProt P04626)

CC#CC(=O)Nc1cc2c(Nc3ccc(F)c(Cl)c3)ncnc2cn1  remaining signal (cell-free assay; 0.5 µM): 2.36%
C[C@@]1(Cc2ccc(C#N)cc2)C(=O)N(c2cc(Cl)cc(Cl)c2)c2ncc(C(=O)NC3(c4nc(C5CCC5)no4)CC3)n21  remaining binding (cell-free assay, competition with immobilised ligand; 1 µM): 100%
O=C1NC(=O)c2cc(Nc3ccc(F)cc3)c(Nc3ccc(F)cc3)cc21  remaining signal (cell-free assay; 0.5 µM): 107%
CC(C)(C)c1nc(-c2cccc(NS(=O)(=O)c3c(F)cccc3F)c2F)c(-c2ccnc(N)n2)s1  remaining activity (enzyme activity, inhibitor, radiometric; 1 µM): 96%
O=C(CSc1nc2nccnc2c(=O)n1CCc1ccccc1)Nc1nccs1  inhibition (enzyme activity, inhibitor; 10 µM): -11%
O=C(Nc1cnn(-c2csc(C(=O)NC3COC3)c2)c1)Nc1c(F)cccc1Cl  remaining activity (enzyme activity, inhibitor; 5 µM): 97%
CC(=O)N1CCC(c2ccc(C(=O)NC3=NCCN3)cc2C(F)(F)F)CC1  remaining binding (cell-free assay, competition with immobilised ligand; 1 µM): 100%
COc1cc(Cl)c(C(=O)N[C@@H](CN[C@H]2CC[C@@H](N)CC2)Cc2ccc(C#N)cc2)cc1-c1ccc(CN[C@H](C)c2ccc(C)cc2)o1  remaining activity (enzyme activity, inhibitor; 1 µM): 91%
Oc1ccc(-c2nc(-c3ccncc3)c(-c3ccc(F)cc3)[nH]2)cc1  remaining signal (cell-free assay; 0.5 µM): 95.5%
C[C@H](c1ccnc(Nc2nc3ccc(-c4cc(N(C)C)ncn4)cc3[nH]2)c1)N1CCN(C(=O)CC(F)(F)F)CC1  remaining binding (cell-free assay, competition with immobilised ligand; 0.1 µM): 100%
Cc1ccc(NC(=O)c2ccc(C)c(C(F)(F)F)c2)cc1C#Cc1nn(C2CCC(O)CC2)c2ncnc(N)c12 (stereo not shown)  remaining signal (cell-free assay; 10 µM): 4%
CN(C)C(=O)Cn1cc(-c2nc([C@@](C)(c3ccc(-c4cnc(N)nc4)cc3)C3CC3)no2)cn1  remaining binding (cell-free assay, competition with immobilised ligand; 1 µM): 100%
Nc1ncnc2occ(-c3ccc(NC(=O)Nc4cc(C(F)(F)F)ccc4F)cc3)c12  remaining signal (cell-free assay, inhibitor; 20 µM): 0%
Nc1nc(Nc2ccc(S(N)(=O)=O)cc2)nn1C(=O)c1c(F)cccc1F  remaining signal (cell-free assay; 0.5 µM): 91.1%
CS(=O)(=O)N1CCCC(NC(=O)[C@H](CCC2CCCCC2)NC(=O)c2ccc(CNc3ncnc4c3nnn4-c3ccccc3)cc2)C1 (stereo partly shown)  remaining binding (cell-free assay, competition with immobilised ligand; 0.1 µM): 100%
COc1cc2ncnc(Nc3ccc(Oc4ccccc4)cc3C)c2cc1OC  inhibition (enzyme activity, inhibitor; 1 µM): 55%
C[C@@H]1CN(c2cc(-c3nn(C)c4ccc(OC5(C)CC5)cc34)ncn2)C[C@H](C)O1  remaining binding (cell-free assay, competition with immobilised ligand; 1 µM): 80%
c1ccc(CNc2nc(N3CCOc4ccccc43)nc3c2CCCC3)cc1  inhibition (target engagement in cells, inhibitor, chemoproteomics; 20 mM): 0.8%
Cc1ccc(C(=O)NCc2ccsc2)cc1C#Cc1cn(C(C)C)c2ncnc(N)c12  activity vs control (enzyme activity, inhibitor; 1 µM): 66%
N#Cc1ccc(Nc2ccc3[nH]c(=O)[nH]c3c2)c(Cl)c1  remaining binding (cell-free assay, competition with immobilised ligand; 1 µM): 100%
Cc1cc(NC(=O)c2cccc3cc(-c4cccc5[nH]nc(N)c45)ccc23)ccc1F  activity vs control (enzyme activity, inhibitor; 0.1 µM): 108%
N#CCCc1ccc2c(c1)-c1[nH]c3ccc([N+](=O)[O-])cc3c1CC(=O)N2  remaining signal (cell-free assay; 0.5 µM): 98.6%
Cc1cnc(NC2CCOCC2)nc1-n1cnc(C(=O)NC(CN)c2cc(F)cc(Cl)c2)c1 (stereo not shown)  remaining activity (enzyme activity, inhibitor, radiometric; 1 µM): 100%
C#Cc1cccc(Nc2ncnc3cc(OCCOC)c(OCCOC)cc23)c1  remaining signal (cell-free assay; 0.5 µM): 52.8%
C[C@H](c1ccc(F)cc1)N(Cc1cccc(C(=O)O)c1)C(=O)c1cnc2ccccc2c1  remaining binding (cell-free assay, competition with immobilised ligand; 1 µM): 100%
